Data reported in ChEMBL document CHEMBL1152520.

What was measured:
RAW264.7 = experiment: Inhibition of LPS-induced NF-kappaB transcriptional activation expressed in mouse RAW264.7 cells assessed as NF-kappaB activity at 10 uM treated after LPS challenge measured after 24 hrs by luciferase reporter gene assay relative to control; format: cell-based
Summary of the method: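 RAW 264.7 cells, about 1 10^5 per well, were seeded 24 h before co-transfection (lipofectamine plus) with pAP-1-Luc or pNF-κB-Luc plus the pGL-hRluc internal control. At 48 h post-transfection, E. coli 0111:B4 LPS (100 ng/mL final) was added for 6 h. Compound in DMSO (10 µM final) was then added and cells were harvested 24 h later. Dual-luciferase readout: firefly/Renilla ratio expressed as multiples of the untreated control, mean SEM, n = 3. Paired Student's t-test.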

[1] = Inhibition of LPS-induced AP1 transcriptional activation expressed in mouse RAW264.7 cells assessed as AP1 activity at 10 uM treated after LPS challenge measured after 24 hrs by luciferase reporter gene assay relative to control

Row | Structure (SMILES) | Activity [1] | luciferase ratio (RAW264.7)
1 | C[C@@]12CC[C@@H]3[C@@](C/C1=N\O)(C2)[C@@H](O)C[C@H]1[C@@]3(C)[C@@H](O)CC[C@@]1(C)C(=O)O | 3.37 | 0.26
2 | C[C@@]12CC[C@H]3[C@]4(C)CCC[C@@](C)(C(=O)O)[C@H]4C[C@H](O)[C@]3(C/C1=N\O)C2 | 2.69 | 0.16
3 | C[C@@]12CC[C@@H]3[C@@](CC[C@H]4[C@@]3(C)[C@@H](O)CC[C@@]4(C)C(=O)O)(C/C1=N\O)C2 | 3.52 | 0.13
4 | C[C@@]12CC[C@@H]3[C@@](CC[C@H]4[C@@]3(C)CCC[C@@]4(C)C(=O)O)(CC(=O)O1)C2 | 2.38 | 0.2
5 | C[C@@]12CC[C@@H]3[C@@](CC[C@H]4[C@@]3(C)CCC[C@@]4(C)C(=O)O)(CC(=O)N1)C2 | 3.19 | 0.15
6 | C[C@@]12CC[C@@H]3[C@@](CC1=O)(C2)[C@@H](O)C[C@H]1[C@@]3(C)[C@@H](O)CC[C@@]1(C)C(=O)O | 2.98 | 0.16

Now from value to compound, other results behind:

Row | Activity [1] | Structure (SMILES) | luciferase ratio (RAW264.7)
7 | 2.85 | CC1=C[C@@]2(CC#N)CC[C@H]3[C@@](C)(CCC[C@@]3(C)C(=O)O)[C@@H]2CC1 | 0.22
8 | 2.22 | CC1=CC[C@@H]2[C@](CC#N)(CC[C@H]3[C@@]2(C)CCC[C@@]3(C)C(=O)O)C1 | 0.18
9 | 4.87 | C[C@@]12CC[C@@H]3[C@@](CC[C@H]4[C@@]3(C)CCC[C@@]4(C)C(=O)O)(C/C1=N\O)C2 | 0.15
